Reference: ChEMBL document CHEMBL2331493, “Chemical tagging of a drug target using 5-sulfonyl tetrazole” (Bioorg Med Chem Lett, 2013)
Active and inactive are the calls of the source. The rule behind the calls is not given here.

What was measured:
[1] = biological target: Peptidyl-prolyl cis-trans isomerase A (Homo sapiens) (UniProt P62937); test: Binding affinity to cyclophilin A in human Jurkat cell lysates at 1.1 uM after 24 hrs by SDS-PAGE analysis
Method in brief: (§1)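 Biotinylated probe incubated with a lysate of Jurkat cells (human leukemia T cells). The lysate was then mixed with streptavidin beads to pull down proteins with affinity for the probe. Bead-captured proteins were resolved by SDS–PAGE, and protein bands were read out.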

[2] = biological target: Peptidyl-prolyl cis-trans isomerase A (Homo sapiens) (UniProt P62937); test: Binding affinity to cyclophilin A in human Jurkat cell lysates at 1.1 uM after 24 hrs by SDS-PAGE analysis in presence of N-ethylmaleimide
[3] = biological target: Peptidyl-prolyl cis-trans isomerase A (Homo sapiens) (UniProt P62937); test: Binding affinity to cyclophilin A in human Jurkat cell lysates at 1.1 uM after 24 hrs by Western blot analysis
[4] = biological target: Peptidyl-prolyl cis-trans isomerase A (Homo sapiens) (UniProt P62937); test: Binding affinity to cyclophilin A in human Jurkat cell lysates at 1.1 uM after 24 hrs by SDS-PAGE analysis in presence of cyclosporine A
[5] = biological target: Peptidyl-prolyl cis-trans isomerase A (Homo sapiens) (UniProt P62937); test: Binding affinity to biotin-tagged cyclophilin A in human Jurkat cell lysates at 1.1 uM after 24 hrs by SDS-PAGE analysis; method in brief: as §1

Peptidyl-prolyl cis-trans isomerase A (Homo sapiens), sequence (P62937 whole entry, looked up): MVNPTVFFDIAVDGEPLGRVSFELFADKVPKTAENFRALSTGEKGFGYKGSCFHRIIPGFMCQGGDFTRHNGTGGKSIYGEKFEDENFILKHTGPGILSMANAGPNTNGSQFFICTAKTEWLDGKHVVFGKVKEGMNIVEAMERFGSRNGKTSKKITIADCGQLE

Row | Activity [1] | Activity [2] | Activity [3] | Activity [4] | Activity [5] | Compound
1 | Active | Active | Active | inactive | – | CC[C@@H]1NC(=O)[C@H]([C@H](O)[C@H](C)C/C=N\OCC(=O)NCCCC(=O)NCCCCNC(=O)CCS(=O)(=O)c2nnnn2CCCCCNC(=O)CCCC[C@@H]2SC[C@@H]3NC(=O)N[C@@H]32)N(C)C(=O)[C@H](C(C)C)N(C)C(=O)[C@H](CC(C)C)N(C)C(=O)[C@H](CC(C)C)N(C)C(=O)[C@@H](C)NC(=O)[C@H](C)NC(=O)[C@H](CC(C)C)N(C)C(=O)[C@H](C(C)C)NC(=O)[C@H](CC(C)C)N(C)C(=O)CN(C)C1=O
2 | inactive | – | – | – | – | CC(C)(C)OC(=O)NCCCC(=O)NCCCCNC(=O)CCS(=O)(=O)c1nnnn1CCCCCNC(=O)CCCC[C@@H]1SC[C@@H]2NC(=O)N[C@@H]21
3 | Active | – | Active | inactive | inactive | CC[C@@H]1NC(=O)[C@H]([C@H](O)[C@H](C)C/C=N\OCC(=O)NCCCC(=O)NCCCCNC(=O)CCSc2nnnn2CCCCCNC(=O)CCCC[C@@H]2SC[C@@H]3NC(=O)N[C@@H]32)N(C)C(=O)[C@H](C(C)C)N(C)C(=O)[C@H](CC(C)C)N(C)C(=O)[C@H](CC(C)C)N(C)C(=O)[C@@H](C)NC(=O)[C@H](C)NC(=O)[C@H](CC(C)C)N(C)C(=O)[C@H](C(C)C)NC(=O)[C@H](CC(C)C)N(C)C(=O)CN(C)C1=O
4 | inactive | – | – | – | – | CC(C)(C)OC(=O)NCCCC(=O)NCCCCNC(=O)CCSc1nnnn1CCCCCNC(=O)CCCC[C@@H]1SC[C@@H]2NC(=O)N[C@@H]21
